Calls of active or inactive are those of the source. Unless noted, the calls are words filed in the database; no cut-off is given here.
Assays:
[1] = Inhibition of sst receptor at 10 uM by radioligand displacement assay
How it was run: (§1)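 Off-target panel: radioligand binding to each receptor, channel or transporter with test compound at 10 µM; activity reported as percent inhibition of specific binding. At least 6 control wells with or without vehicle per assay. Inhibition of 50% or greater counted as a positive response.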

[2] = target: Muscarinic acetylcholine receptor M1 (Homo sapiens) (UniProt P11229); assay: Inhibition of M1 receptor at 10 uM by radioligand displacement assay
How it was run: (§2)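 Off-target radioligand binding panel. Test compound at 10 µM. Each assay had at least 6 control wells, with or without vehicle, for soluble compounds. Values are percent inhibition of radioligand binding. ≥50% inhibition was scored as a positive response.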

[3] = Inhibition of Smt-tagged S-nitrosoglutathione reductase expressed in Escherichia coli using […] as substrate for 3 mins by spectrophotometric analysis; conditions: read-out: IC50
[4] = Inhibition of Sodium channel at 10 uM by radioligand displacement assay; how it was run: as §2
[5] = target: B2 bradykinin receptor (Homo sapiens) (UniProt P30411); assay: Inhibition of B2 receptor at 10 uM by radioligand displacement assay; how it was run: as §2
Sequence of B2 bradykinin receptor (Homo sapiens) (P30411 whole entry): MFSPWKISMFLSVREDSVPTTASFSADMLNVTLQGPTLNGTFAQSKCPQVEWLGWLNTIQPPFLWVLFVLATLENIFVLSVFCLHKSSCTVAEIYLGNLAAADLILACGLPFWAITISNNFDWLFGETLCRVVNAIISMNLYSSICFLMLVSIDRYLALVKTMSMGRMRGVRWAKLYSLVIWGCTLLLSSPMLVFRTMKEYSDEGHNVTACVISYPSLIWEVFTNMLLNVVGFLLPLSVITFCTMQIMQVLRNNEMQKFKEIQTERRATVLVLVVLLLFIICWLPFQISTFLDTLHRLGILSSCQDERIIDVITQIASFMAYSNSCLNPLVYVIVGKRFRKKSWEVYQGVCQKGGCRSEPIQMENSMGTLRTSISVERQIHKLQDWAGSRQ

[6] = Inhibition of Small conductance calcium-activated potassium channel at 10 uM by radioligand displacement assay; how it was run: as §2
[7] = target: Vasopressin V1a receptor (Homo sapiens) (UniProt P37288); assay: Inhibition of V1a receptor at 10 uM by radioligand displacement assay; how it was run: as §2
[8] = target: 5-hydroxytryptamine receptor 2B (Homo sapiens) (UniProt P41595); assay: Inhibition of 5HT2b receptor at 10 uM by radioligand displacement assay; how it was run: as §2
[9] = target: Sodium-dependent noradrenaline transporter (Homo sapiens) (UniProt P23975); assay: Inhibition of norepinephrine […] at 10 uM by radioligand displacement assay; how it was run: as §1
Sequence of Sodium-dependent noradrenaline transporter (Homo sapiens) (P23975 whole entry): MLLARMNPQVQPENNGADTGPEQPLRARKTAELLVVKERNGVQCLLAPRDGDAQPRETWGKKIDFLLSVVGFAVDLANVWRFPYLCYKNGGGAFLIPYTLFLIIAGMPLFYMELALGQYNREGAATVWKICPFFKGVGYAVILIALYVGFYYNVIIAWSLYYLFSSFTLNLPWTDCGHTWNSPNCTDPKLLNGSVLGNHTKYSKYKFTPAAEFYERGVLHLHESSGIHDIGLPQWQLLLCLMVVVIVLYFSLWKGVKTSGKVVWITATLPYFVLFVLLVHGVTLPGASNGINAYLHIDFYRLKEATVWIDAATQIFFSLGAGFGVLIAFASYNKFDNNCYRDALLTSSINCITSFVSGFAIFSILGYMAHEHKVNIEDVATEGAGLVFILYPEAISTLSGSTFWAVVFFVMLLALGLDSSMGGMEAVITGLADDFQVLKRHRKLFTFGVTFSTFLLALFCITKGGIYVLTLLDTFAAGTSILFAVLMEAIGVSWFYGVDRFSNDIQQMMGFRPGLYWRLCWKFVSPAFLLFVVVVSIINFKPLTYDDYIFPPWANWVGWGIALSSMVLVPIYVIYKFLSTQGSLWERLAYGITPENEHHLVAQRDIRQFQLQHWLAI

[10] = target: Kappa-type opioid receptor (Homo sapiens) (UniProt P41145); assay: Inhibition of Kappa opioid receptor at 10 uM by radioligand displacement assay; how it was run: as §2
Sequence of Kappa-type opioid receptor (Homo sapiens) (P41145 whole entry): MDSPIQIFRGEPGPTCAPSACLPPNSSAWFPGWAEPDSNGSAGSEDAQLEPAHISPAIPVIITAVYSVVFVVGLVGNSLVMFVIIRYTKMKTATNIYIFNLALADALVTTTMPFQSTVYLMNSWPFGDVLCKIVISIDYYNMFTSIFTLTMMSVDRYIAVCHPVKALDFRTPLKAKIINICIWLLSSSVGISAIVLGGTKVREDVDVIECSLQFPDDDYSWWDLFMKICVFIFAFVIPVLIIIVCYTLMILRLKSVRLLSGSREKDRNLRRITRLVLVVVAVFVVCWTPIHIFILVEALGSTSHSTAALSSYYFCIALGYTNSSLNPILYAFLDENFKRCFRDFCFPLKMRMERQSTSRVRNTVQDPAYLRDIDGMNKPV

[11] = target: Muscarinic acetylcholine receptor M2 (Homo sapiens) (UniProt P08172); assay: Inhibition of M2 receptor at 10 uM by radioligand displacement assay; how it was run: as §2
[12] = target: Neuropeptide Y receptor type 1 (Homo sapiens) (UniProt P25929); assay: Inhibition of Y1 receptor at 10 uM by radioligand displacement assay; how it was run: as §2
[13] = target: Neuropeptide Y receptor type 2 (Homo sapiens) (UniProt P49146); assay: Inhibition of Y2 receptor at 10 uM by radioligand displacement assay; how it was run: as §2
[14] = Inhibition of delta2 opioid receptor at 10 uM by radioligand displacement assay; how it was run: as §1
[15] = target: D(1A) dopamine receptor (Homo sapiens) (UniProt P21728); assay: Inhibition of dopamine D1 receptor at 10 uM by radioligand displacement assay; how it was run: as §1
Sequence of D(1A) dopamine receptor (Homo sapiens) (P21728 whole entry): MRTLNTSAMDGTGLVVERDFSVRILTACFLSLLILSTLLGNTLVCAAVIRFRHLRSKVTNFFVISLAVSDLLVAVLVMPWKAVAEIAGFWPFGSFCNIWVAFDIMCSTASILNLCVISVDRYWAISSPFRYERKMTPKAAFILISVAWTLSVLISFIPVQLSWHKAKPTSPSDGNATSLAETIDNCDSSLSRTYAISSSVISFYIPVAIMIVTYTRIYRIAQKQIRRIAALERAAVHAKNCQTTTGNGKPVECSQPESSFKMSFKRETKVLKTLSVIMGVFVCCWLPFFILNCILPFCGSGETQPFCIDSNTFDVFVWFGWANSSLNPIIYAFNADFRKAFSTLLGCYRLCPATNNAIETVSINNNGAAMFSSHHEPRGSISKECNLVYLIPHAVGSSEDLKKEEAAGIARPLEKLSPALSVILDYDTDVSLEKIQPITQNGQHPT

[16] = target: Adenosine receptor A3 (Homo sapiens) (UniProt P0DMS8); assay: Inhibition of adenosine A3 receptor at 10 uM by radioligand displacement assay; how it was run: as §1
[17] = target: Adenosine receptor A2a (Homo sapiens) (UniProt P29274); assay: Inhibition of adenosine A2a receptor at 10 uM by radioligand displacement assay; how it was run: as §2
[18] = target: Type-1 angiotensin II receptor (Homo sapiens) (UniProt P30556); assay: Inhibition of AT1 receptor at 10 uM by radioligand displacement assay; how it was run: as §2
[19] = Inhibition of alpha2 adrenergic receptor at 10 uM by radioligand displacement assay; how it was run: as §1
A549 = assay: Cytotoxicity against human A549 cells after 48 hrs by MTS assay; type: cell-based; conditions: A549, 48 h
[20] = target: Cholecystokinin receptor type A (Homo sapiens) (UniProt P32238); assay: Inhibition of CCK1 receptor at 10 uM by radioligand displacement assay; how it was run: as §2
[21] = target: Vasoactive intestinal polypeptide receptor 1 (Homo sapiens) (UniProt P32241); assay: Inhibition of VPAC1 receptor at 10 uM by radioligand displacement assay; how it was run: as §2
Sequence of Vasoactive intestinal polypeptide receptor 1 (Homo sapiens) (P32241 whole entry): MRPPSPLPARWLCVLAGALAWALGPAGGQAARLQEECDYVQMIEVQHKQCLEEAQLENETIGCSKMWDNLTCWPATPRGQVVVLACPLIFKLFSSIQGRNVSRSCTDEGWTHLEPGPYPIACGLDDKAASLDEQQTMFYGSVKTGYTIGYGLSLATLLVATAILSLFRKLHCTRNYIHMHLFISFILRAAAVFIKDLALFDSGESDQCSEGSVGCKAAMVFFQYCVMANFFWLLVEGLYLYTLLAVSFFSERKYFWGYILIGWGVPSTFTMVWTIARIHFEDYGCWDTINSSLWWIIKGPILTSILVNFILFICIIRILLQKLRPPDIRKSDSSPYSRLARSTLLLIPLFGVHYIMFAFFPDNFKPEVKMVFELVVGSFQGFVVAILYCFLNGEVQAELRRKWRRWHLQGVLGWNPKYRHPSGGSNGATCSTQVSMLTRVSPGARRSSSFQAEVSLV

[22] = target: 5-hydroxytryptamine receptor 1A (Homo sapiens) (UniProt P08908); assay: Inhibition of 5HT1A receptor at 10 uM by radioligand displacement assay; how it was run: as §2
Sequence of 5-hydroxytryptamine receptor 1A (Homo sapiens) (P08908 whole entry): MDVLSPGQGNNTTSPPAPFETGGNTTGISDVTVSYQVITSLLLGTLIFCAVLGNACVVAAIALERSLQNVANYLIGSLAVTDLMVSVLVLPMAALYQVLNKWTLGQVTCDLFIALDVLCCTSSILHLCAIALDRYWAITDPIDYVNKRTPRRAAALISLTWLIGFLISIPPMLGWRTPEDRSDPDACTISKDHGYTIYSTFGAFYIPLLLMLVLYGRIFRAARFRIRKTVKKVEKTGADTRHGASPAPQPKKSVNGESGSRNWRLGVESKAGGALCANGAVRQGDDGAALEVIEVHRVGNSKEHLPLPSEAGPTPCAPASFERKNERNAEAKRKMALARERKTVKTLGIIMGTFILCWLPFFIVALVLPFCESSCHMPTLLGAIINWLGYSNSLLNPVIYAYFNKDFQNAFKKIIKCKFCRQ

[23] = target: Adenosine receptor A1 (Homo sapiens) (UniProt P30542); assay: Inhibition of adenosine A1 receptor at 10 uM by radioligand displacement assay; how it was run: as §2
[24] = target: Muscarinic acetylcholine receptor M3 (Homo sapiens) (UniProt P20309); assay: Inhibition of M3 receptor at 10 uM by radioligand displacement assay; how it was run: as §2
Sequence of Muscarinic acetylcholine receptor M3 (Homo sapiens) (P20309 whole entry, looked up): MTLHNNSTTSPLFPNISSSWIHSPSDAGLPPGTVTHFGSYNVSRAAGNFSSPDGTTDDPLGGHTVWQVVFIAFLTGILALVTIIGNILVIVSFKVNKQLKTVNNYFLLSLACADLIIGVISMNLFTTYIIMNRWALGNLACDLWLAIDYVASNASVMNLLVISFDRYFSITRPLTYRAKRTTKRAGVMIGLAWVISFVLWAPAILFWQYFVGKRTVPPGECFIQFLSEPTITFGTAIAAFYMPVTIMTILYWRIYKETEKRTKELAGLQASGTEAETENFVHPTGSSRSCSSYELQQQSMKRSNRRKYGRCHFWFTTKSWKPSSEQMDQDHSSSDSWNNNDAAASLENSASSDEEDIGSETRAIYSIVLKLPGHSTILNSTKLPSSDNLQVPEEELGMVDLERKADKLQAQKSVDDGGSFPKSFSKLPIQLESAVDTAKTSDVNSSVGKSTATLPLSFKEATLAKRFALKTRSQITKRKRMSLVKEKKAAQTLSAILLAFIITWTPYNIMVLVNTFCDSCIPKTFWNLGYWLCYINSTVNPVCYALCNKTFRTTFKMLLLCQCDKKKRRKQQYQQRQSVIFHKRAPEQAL

[25] = Inhibition of alpha1 adrenergic receptor at 10 uM by radioligand displacement assay; how it was run: as §1
[26] = Inhibition of GABA receptor at 10 uM by radioligand displacement assay; how it was run: as §2
[27] = target: 5-hydroxytryptamine receptor 1B (Homo sapiens) (UniProt P28222); assay: Inhibition of 5HT1b receptor at 10 uM by radioligand displacement assay; how it was run: as §2
[28] = Inhibition of MT1 receptor at 10 uM by radioligand displacement assay; how it was run: as §2
[29] = target: Translocator protein (Homo sapiens) (UniProt P30536); assay: Inhibition of Benzodiazepine receptor at 10 uM by radioligand displacement assay; how it was run: as §2
[30] = target: Histamine H1 receptor (Homo sapiens) (UniProt P35367); assay: Inhibition of H1 receptor at 10 uM by radioligand displacement assay; how it was run: as §2
Sequence of Histamine H1 receptor (Homo sapiens) (P35367 whole entry): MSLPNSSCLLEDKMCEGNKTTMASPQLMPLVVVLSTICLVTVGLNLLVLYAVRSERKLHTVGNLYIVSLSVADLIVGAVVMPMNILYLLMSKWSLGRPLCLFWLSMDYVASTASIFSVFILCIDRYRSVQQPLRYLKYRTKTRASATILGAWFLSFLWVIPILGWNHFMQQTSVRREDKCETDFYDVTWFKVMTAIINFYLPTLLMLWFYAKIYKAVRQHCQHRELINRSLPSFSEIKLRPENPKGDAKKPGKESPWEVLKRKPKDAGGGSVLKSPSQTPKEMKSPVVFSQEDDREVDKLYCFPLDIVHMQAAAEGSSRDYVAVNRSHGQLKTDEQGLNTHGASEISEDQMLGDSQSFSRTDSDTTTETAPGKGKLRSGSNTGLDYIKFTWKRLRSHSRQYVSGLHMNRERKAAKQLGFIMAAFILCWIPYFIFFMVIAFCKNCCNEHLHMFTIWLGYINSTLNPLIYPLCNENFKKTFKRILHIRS

[31] = Inhibition of L-type calcium channel at 10 uM by radioligand displacement assay; how it was run: as §2
[32] = target: 5-hydroxytryptamine receptor 2A (Homo sapiens) (UniProt P28223); assay: Inhibition of 5HT2A receptor at 10 uM by radioligand displacement assay; how it was run: as §2
[33] = target: Substance-K receptor (Homo sapiens) (UniProt P21452); assay: Inhibition of NK2 receptor at 10 uM by radioligand displacement assay; how it was run: as §2
Sequence of Substance-K receptor (Homo sapiens) (P21452 whole entry): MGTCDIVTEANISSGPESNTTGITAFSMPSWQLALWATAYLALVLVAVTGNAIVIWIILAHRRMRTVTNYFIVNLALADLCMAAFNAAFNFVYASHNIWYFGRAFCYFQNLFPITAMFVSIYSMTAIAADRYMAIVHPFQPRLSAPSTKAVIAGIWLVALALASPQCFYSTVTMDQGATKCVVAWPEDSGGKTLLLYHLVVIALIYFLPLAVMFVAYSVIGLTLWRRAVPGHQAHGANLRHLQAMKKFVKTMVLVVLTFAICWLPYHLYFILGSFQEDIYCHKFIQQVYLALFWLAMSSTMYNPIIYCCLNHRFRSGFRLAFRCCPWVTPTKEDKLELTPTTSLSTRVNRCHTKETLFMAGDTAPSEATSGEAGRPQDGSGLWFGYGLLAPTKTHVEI

[34] = target: Sodium-dependent dopamine transporter (Homo sapiens) (UniProt Q01959); assay: Inhibition of dopamine transporter at 10 uM by radioligand displacement assay; how it was run: as §1
[35] = target: Mu-type opioid receptor (Homo sapiens) (UniProt P35372); assay: Inhibition of Mu opioid receptor at 10 uM by radioligand displacement assay; how it was run: as §2
Sequence of Mu-type opioid receptor (Homo sapiens) (P35372 whole entry): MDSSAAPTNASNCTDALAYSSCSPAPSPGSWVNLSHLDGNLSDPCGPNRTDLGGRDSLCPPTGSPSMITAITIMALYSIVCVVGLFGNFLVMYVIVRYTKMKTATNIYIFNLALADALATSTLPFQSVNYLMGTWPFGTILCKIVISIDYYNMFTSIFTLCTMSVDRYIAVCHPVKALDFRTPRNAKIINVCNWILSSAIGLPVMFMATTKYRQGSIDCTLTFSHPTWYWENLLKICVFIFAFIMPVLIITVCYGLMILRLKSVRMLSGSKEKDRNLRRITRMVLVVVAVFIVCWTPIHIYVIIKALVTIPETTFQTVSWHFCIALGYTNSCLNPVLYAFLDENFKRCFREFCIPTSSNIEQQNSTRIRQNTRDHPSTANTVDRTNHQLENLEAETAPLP

[36] = target: Melanocortin receptor 4 (Homo sapiens) (UniProt P32245); assay: Inhibition of MC4 receptor at 10 uM by radioligand displacement assay; how it was run: as §2
[37] = target: Beta-2 adrenergic receptor (Homo sapiens) (UniProt P07550); assay: Inhibition of Beta2 adrenergic receptor at 10 uM by radioligand displacement assay; how it was run: as §2
[38] = target: 5-hydroxytryptamine receptor 3A (Homo sapiens) (UniProt P46098); assay: Inhibition of 5HT3 receptor at 10 uM by radioligand displacement assay; how it was run: as §2
[39] = target: Beta-1 adrenergic receptor (Homo sapiens) (UniProt P08588); assay: Inhibition of Beta1 adrenergic receptor at 10 uM by radioligand displacement assay; how it was run: as §2
[40] = target: 5-hydroxytryptamine receptor 6 (Homo sapiens) (UniProt P50406); assay: Inhibition of 5HT6 receptor at 10 uM by radioligand displacement assay; how it was run: as §2
[41] = target: Cannabinoid receptor 1 (Homo sapiens) (UniProt P21554); assay: Inhibition of CB1 receptor at 10 uM by radioligand displacement assay; how it was run: as §2
[42] = target: C-X-C chemokine receptor type 2 (Homo sapiens) (UniProt P25025); assay: Inhibition of CXCR2 receptor at 10 uM by radioligand displacement assay; how it was run: as §2
Sequence of C-X-C chemokine receptor type 2 (Homo sapiens) (P25025 whole entry): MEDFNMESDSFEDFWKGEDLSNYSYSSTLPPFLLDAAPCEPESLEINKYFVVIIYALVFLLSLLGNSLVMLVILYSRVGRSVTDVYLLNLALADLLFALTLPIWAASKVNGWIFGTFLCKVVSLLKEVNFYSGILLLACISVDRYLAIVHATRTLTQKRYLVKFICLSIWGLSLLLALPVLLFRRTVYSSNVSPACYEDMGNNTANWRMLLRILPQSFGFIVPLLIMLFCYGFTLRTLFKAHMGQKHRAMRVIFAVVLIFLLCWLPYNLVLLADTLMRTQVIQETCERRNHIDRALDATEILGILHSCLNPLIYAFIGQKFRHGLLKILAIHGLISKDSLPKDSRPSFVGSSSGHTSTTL

Question: Which inhibition [1] does the source give for Cc1cc(NS(C)(=O)=O)ccc1-n1c(CCC(=O)O)ccc1-c1ccc(-n2ccnc2)cc1 here?
Answer: inactive

Question: What about the inhibition [2] of the same molecule?
Answer: inactive

Question: What about the IC50 [3] of the same molecule?
Answer: 29 nM

Question: What about the inhibition [4] of the same molecule?
Answer: inactive

Question: What about the inhibition [5] of the same molecule?
Answer: inactive

Question: And the inhibition [6]?
Answer: inactive

Question: What about the inhibition [7] of the same molecule?
Answer: inactive

Question: What about the inhibition [8] of the same molecule?
Answer: inactive

Question: And the inhibition [9]?
Answer: inactive

Question: And the inhibition [10]?
Answer: inactive

Question: What about the inhibition [11] of the same molecule?
Answer: inactive

Question: And the inhibition [12]?
Answer: inactive

Question: And the inhibition [13]?
Answer: inactive

Question: What about the inhibition [14] of the same molecule?
Answer: inactive

Question: What about the inhibition [15] of the same molecule?
Answer: inactive

Question: What about the inhibition [16] of the same molecule?
Answer: inactive

Question: And the inhibition [17]?
Answer: inactive

Question: What about the inhibition [18] of the same molecule?
Answer: inactive

Question: What about the inhibition [19] of the same molecule?
Answer: inactive

Question: What about the IC50 (A549) of the same molecule?
Answer: > 150000 nM

Question: What about the inhibition [20] of the same molecule?
Answer: inactive

Question: What about the inhibition [21] of the same molecule?
Answer: inactive

Question: And the inhibition [22]?
Answer: inactive

Question: And the inhibition [23]?
Answer: inactive

Question: And the inhibition [24]?
Answer: inactive

Question: What about the inhibition [25] of the same molecule?
Answer: inactive

Question: What about the inhibition [26] of the same molecule?
Answer: inactive

Question: What about the inhibition [27] of the same molecule?
Answer: inactive

Question: What about the inhibition [28] of the same molecule?
Answer: inactive

Question: What about the inhibition [29] of the same molecule?
Answer: inactive

Question: And the inhibition [30]?
Answer: inactive

Question: And the inhibition [31]?
Answer: inactive

Question: What about the inhibition [32] of the same molecule?
Answer: inactive

Question: And the inhibition [33]?
Answer: inactive

Question: And the inhibition [34]?
Answer: inactive

Question: What about the inhibition [35] of the same molecule?
Answer: inactive

Question: What about the inhibition [36] of the same molecule?
Answer: inactive

Question: And the inhibition [37]?
Answer: inactive

Question: And the inhibition [38]?
Answer: inactive

Question: And the inhibition [39]?
Answer: inactive

Question: What about the inhibition [40] of the same molecule?
Answer: inactive

Question: What about the inhibition [41] of the same molecule?
Answer: inactive

Question: What about the inhibition [42] of the same molecule?
Answer: inactive

Question: With Cc1cc(NS(C)(=O)=O)ccc1-n1c(CCC(=O)O)ccc1-c1ccc(-n2ccnc2C)s1 as the molecule, how does the inhibition [1] read?
Answer: inactive

Question: And the inhibition [2]?
Answer: inactive

Question: What about the IC50 [3] of the same molecule?
Answer: 43 nM

Question: What about the inhibition [4] of the same molecule?
Answer: inactive

Question: And the inhibition [5]?
Answer: inactive

Question: And the inhibition [6]?
Answer: inactive

Question: And the inhibition [7]?
Answer: inactive

Question: And the inhibition [8]?
Answer: inactive

Question: What about the inhibition [9] of the same molecule?
Answer: inactive

Question: What about the inhibition [10] of the same molecule?
Answer: inactive

Question: What about the inhibition [11] of the same molecule?
Answer: inactive

Question: And the inhibition [12]?
Answer: inactive

Question: And the inhibition [13]?
Answer: inactive

Question: What about the inhibition [14] of the same molecule?
Answer: inactive

Question: What about the inhibition [15] of the same molecule?
Answer: inactive

Question: What about the inhibition [16] of the same molecule?
Answer: inactive

Question: What about the inhibition [17] of the same molecule?
Answer: inactive

Question: And the inhibition [18]?
Answer: inactive

Question: And the inhibition [19]?
Answer: inactive

Question: What about the IC50 (A549) of the same molecule?
Answer: > 150000 nM

Question: And the inhibition [20]?
Answer: inactive

Question: What about the inhibition [21] of the same molecule?
Answer: inactive

Question: And the inhibition [22]?
Answer: inactive

Question: What about the inhibition [23] of the same molecule?
Answer: inactive

Question: And the inhibition [24]?
Answer: inactive

Question: What about the inhibition [25] of the same molecule?
Answer: inactive

Question: And the inhibition [26]?
Answer: inactive

Question: And the inhibition [27]?
Answer: inactive

Question: And the inhibition [28]?
Answer: inactive

Question: And the inhibition [29]?
Answer: inactive

Question: What about the inhibition [30] of the same molecule?
Answer: inactive

Question: What about the inhibition [31] of the same molecule?
Answer: inactive

Question: And the inhibition [32]?
Answer: inactive

Question: And the inhibition [33]?
Answer: inactive

Question: And the inhibition [34]?
Answer: inactive

Question: And the inhibition [35]?
Answer: inactive

Question: And the inhibition [36]?
Answer: inactive

Question: What about the inhibition [37] of the same molecule?
Answer: inactive

Question: What about the inhibition [38] of the same molecule?
Answer: inactive

Question: And the inhibition [39]?
Answer: inactive

Question: And the inhibition [40]?
Answer: inactive

Question: And the inhibition [41]?
Answer: inactive

Question: What about the inhibition [42] of the same molecule?
Answer: inactive

— ChEMBL document CHEMBL2010673, “Structure-activity relationship of pyrrole based S-nitrosoglutathione reductase inhibitors: carboxamide modification” (Bioorg Med Chem Lett, 2012)
